# Test results: PubChem BioAssay
# Active and inactive are the calls of the source.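 Rule for the calls, unless noted: active = visually confirmed hit in the image check and inhibition above 20%; inconclusive = visually confirmed hit but inhibition not above 20%; inactive = no visual hit in the image check.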
# Experiments:
# [1] = inhibitors of TNFa-induced NFkB p65 translocation, primary screen, imaging, HUVEC, MLSMR starter and 10KST1 sets (AID 438;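 active = inhibition above 20% together with a positive visual image hit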;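 note: compound added about 3h40 before a 20 min TNFalpha stimulation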;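 for inhibition: signal is the nuclear over cytoplasmic p65 intensity ratio per well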); conditions: HUVEC TNFa-induced p65 nuclear translocation; cell count: measured here: nuclei count (cytotoxicity indicator), at 2.08 µM; inhibition: at 2 µM, stronger effect = higher value, 0% TNFa-plus-vehicle, 100% no-TNFa wells
# [2] = inhibitors of E-selectin induction by TNFa, primary screen, imaging, HUVEC, immunofluorescence, MLSMR starter and 10KST1 sets (AID 487); conditions: HUVEC TNFalpha-induced E-selectin immunofluorescence imaging, at 2 µM; inhibition: stronger effect = higher value; nuclei count: measured here: cell number, toxicity;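 for inhibition: signal is fraction of cell area covered by stained E-selectin grains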;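 for nuclei count: 100% = median nuclei count of all wells on the same plate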
# [3] = DUSP6 inhibitors restoring Erk phosphorylation by chemical complementation, primary imaging in DUSP6-transfected HeLa (AID 609;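 active = compounds giving at least 50% inhibition in the cell-based MKP-3 phosphatase rescue imaging test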;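 for inhibition: phospho-Erk level distribution per well compared with pooled transfected vehicle control wells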); conditions: HeLa MKP-3 transfected, phospho-Erk imaging KS statistic, at 10 µM, cells stimulated with TPA for 15 min
# [4] = biological target: Dual specificity protein phosphatase 6 (Homo sapiens) (UniProt Q16828); assay: as above; conditions: HeLa MKP-3 transfected, phospho-Erk imaging KS statistic; at 10 µM; stronger effect = higher value; cells stimulated with TPA for 15 min
# Sequence of Dual specificity protein phosphatase 6 (Homo sapiens) (Q16828 whole entry, looked up): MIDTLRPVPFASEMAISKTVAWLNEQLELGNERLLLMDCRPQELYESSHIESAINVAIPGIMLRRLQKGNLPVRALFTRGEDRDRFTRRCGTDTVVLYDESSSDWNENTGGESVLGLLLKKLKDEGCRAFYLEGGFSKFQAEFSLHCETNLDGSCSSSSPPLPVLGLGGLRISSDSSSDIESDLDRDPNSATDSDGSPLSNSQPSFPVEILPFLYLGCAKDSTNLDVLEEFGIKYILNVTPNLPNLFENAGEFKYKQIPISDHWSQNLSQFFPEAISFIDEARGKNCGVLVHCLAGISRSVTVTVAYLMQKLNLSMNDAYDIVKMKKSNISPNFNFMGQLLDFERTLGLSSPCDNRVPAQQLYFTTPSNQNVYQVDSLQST
# [5] = biological target: Voltage-gated potassium channel subunit beta-2 (Rattus norvegicus) (UniProt P62483); assay: KvBeta enzyme negative modulators, primary screen, biochemical, NADPH fluorescence (AID 622;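 active = fluorescence slope higher than the sample average by over 3 SD, cut at about -0.22 in these data, passing the limit was not always enough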;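 note: slope of raw intensity against log time taken from 70 to 1610 s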); conditions: recombinant KvBeta, 4-cyanobenzaldehyde reduction, at 10 µM, stronger effect = higher value
# Sequence of Voltage-gated potassium channel subunit beta-2 (Rattus norvegicus) (P62483 whole entry, looked up): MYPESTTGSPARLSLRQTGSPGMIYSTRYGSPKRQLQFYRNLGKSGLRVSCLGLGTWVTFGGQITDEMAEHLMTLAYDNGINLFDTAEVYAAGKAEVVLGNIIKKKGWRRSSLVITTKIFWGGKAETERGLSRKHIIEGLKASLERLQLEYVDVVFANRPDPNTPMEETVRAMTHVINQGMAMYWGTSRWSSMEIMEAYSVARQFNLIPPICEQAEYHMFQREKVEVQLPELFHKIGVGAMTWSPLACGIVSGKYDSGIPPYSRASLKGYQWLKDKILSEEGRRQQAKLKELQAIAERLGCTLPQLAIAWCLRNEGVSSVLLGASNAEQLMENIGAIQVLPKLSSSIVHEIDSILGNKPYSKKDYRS
# [6] = biological target: Voltage-gated potassium channel subunit beta-2 (Rattus norvegicus) (UniProt P62483); assay: KvBeta positive modulators, primary screen, biochemical, NADPH fluorescence (AID 623;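 active = NADPH fluorescence slope more negative than the mean of all samples by about 3 SD, 99.7% confidence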;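 note: fluorescence intensity change per second fitted from 20 to 320 s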); conditions: Recombinant KvBeta, NADPH fluorescence decrease slope, 10 min; at 10 µM; stronger effect = lower value
# [7] = biological target: Alpha-2C adrenergic receptor (Homo sapiens) (UniProt P18825); assay: modulators of alpha2C/GIRK thallium flux, primary screen, cell-based, HEK293 alpha2C/GIRK1/2 (AID 624;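 active = fluorescence slope after compound addition differing from the mean of all screened samples at 99.7% confidence, in either direction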;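 note: slope of fluorescence ratio to pre-addition baseline per second over 15 to 24 s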); conditions: thallium flux BTC fluorescence, at 10 µM, actives lie on both sides
# Sequence of Alpha-2C adrenergic receptor (Homo sapiens) (P18825 whole entry, looked up): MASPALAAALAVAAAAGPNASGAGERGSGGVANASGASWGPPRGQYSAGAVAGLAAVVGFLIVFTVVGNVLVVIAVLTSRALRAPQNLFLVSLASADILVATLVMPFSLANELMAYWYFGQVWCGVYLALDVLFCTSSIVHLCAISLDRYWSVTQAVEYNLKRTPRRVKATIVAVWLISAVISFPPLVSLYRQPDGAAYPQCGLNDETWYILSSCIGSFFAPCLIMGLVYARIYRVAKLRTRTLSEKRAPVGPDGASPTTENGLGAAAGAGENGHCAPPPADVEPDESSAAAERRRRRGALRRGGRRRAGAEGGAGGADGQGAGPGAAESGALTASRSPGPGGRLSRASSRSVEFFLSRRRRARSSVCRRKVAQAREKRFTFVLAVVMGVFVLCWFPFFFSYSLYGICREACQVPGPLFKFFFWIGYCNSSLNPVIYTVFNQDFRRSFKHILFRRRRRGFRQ
# [8] = inhibitors of larval lipid processing in zebrafish, primary screen, whole organism, PED6 fluorescence, gall bladder and intestine (AID 686;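 active = a full or partial loss of lipid-probe fluorescence in the fish gall bladder, intestine or both, judged by eye; inactive = no fluorescence loss, or compound toxic to the fish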;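 note: larvae 5 to 7 days old with five fish per well; signal comes from phospholipase A2 cleavage of quenched PED6 carried via bile; overnight exposure to compound and PED6 before scoring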); conditions: Zebrafish larvae PED6 lipid processing, fluorescence scoring; screened at 20 µM (by protocol)
# How it was run: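 Doses: 20 µM single dose. Test system: live zebrafish larvae aged 5-7 days, whole organism. Quantity: five larvae per well. Measured by: By-eye fluorescence microscopy. Reagent: ingested quenched lipid PED6 at 100 nM. Read-out: visual per-well fluorescence inhibition score. Times: overnight exposure of larvae to compound plus PED6.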
# [9] = inhibitors of Chlamydomonas gravitaxis, primary screen, whole organism, Chlamydomonas reinhardtii, WT vs cilia-less mutant, absorbance, 96-well (AID 463189;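 active = inhibition at or above 50% relative to wild type and mutant plate controls; inactive = inhibition below 50%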;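 note: 0% = wild type cc124 cells in DMSO and 100% = ciliumless bld1 mutant cells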); conditions: OD600 absorbance, 2 days, at 10 µM, stronger effect = higher value
# [10] = measured here: cell density z-score
# [11] = measured here: nuclear c-Myc green intensity z-score
# [12] = measured here: nuclear pErk red intensity z-score, stronger effect = higher value
Compound,cell count [1],inhibition [1],inhibition [2],nuclei count [2] [%],"z-score [3, 10]","z-score [3, 11]","z-score [3, 12]",inhibition [4],fluorescence slope [5],NADPH fluorescence slope [6],slope [7],outcome [8],inhibition [9]
CC(C)C1Cc2c(C#N)c(N)n(C)c(=S)c2CO1 (stereo unspecified),548,1.3% (inactive),-204% (inactive),134,-0.967,0.261,0.802,-8.76% (inactive),-0.509 (inactive),-4e-05 (inactive),0.00431 (inactive),inactive,-8.05% (inactive)
CC(=O)Oc1ccccc1C1OC(=O)c2ccccc2N1C(C)=O (stereo unspecified),435,-26.4% (inactive),-136% (inactive),171,-0.279,-1.25,-0.306,17.7% (inactive),-0.274 (inactive),9.9e-06 (inactive),0.00513 (inactive),inactive,23.1% (inactive)
O=C(CN1C(=O)c2ccccc2S1(=O)=O)c1ccccc1,567,-7.2% (inactive),39.2% (inactive),193,0.246,1.04,-0.287,7.73% (inactive),-0.511 (inactive),-9e-05 (inactive),0.005 (inactive),inactive,-6.59% (inactive)
CC1(C)Cc2c(sc3nc4n(c(=N)c23)CCC4)CO1,678,-24.9% (inactive),-38.1% (inactive),164,-0.552,1.24,2.19,-13.9% (inactive),-0.416 (inactive),-4.6e-05 (inactive),0.00517 (inactive),inactive,-6.56% (inactive)
Nc1nnc(CSc2ccc(Cl)cc2)s1,605,-14% (inactive),33.5% (inactive),171,0.155,-0.0933,-0.139,-7.86% (inactive),-0.369 (inactive),-4.8e-05 (inactive),0.00734 (inactive),inactive,6.7% (inactive)
COc1cccc(/C(O)=C2\C(=O)C(=O)N(c3ccccn3)C2c2ccccc2OC)c1 (stereo unspecified),512,-5.9% (inactive),-90.1% (inactive),126,1.61,0.206,-0.573,12.3% (inactive),-0.54 (inactive),-2.1e-05 (inactive),0.00547 (inactive),inactive,-14.1% (inactive)
CCOc1cccc(-c2nnc3sc(-c4ccc(C)cc4)nn23)c1,588,-12% (inactive),-113% (inactive),166,0.29,-1.67,0.863,-9.66% (inactive),-0.458 (inactive),-0.000137 (inactive),0.00552 (inactive),inactive,-1.49% (inactive)
C=CCOC(=O)C1=C(C)NC(SCC(=O)N(CC)CC)=C(C#N)C1c1ccccc1 (stereo unspecified),348,-0.8% (inactive),-27.9% (inactive),140,1.19,0.414,-0.822,-0.584% (inactive),-0.405 (inactive),-1.3e-05 (inactive),0.00552 (inactive),inactive,4.36% (inactive)
O=C(N(c1ccccc1)c1ccccc1)n1ccnc1,543,-15.7% (inactive),-71.5% (inactive),169,-1.35,-0.0585,1.08,-11.5% (inactive),-0.487 (inactive),-5.7e-05 (inactive),0.00471 (inactive),inactive,-0.901% (inactive)
CC(C)(C)NC(=O)CSc1nsc(SCC(=O)NC(C)(C)C)c1C#N,601,-26% (inactive),18.9% (inactive),178,-0.466,-1.37,0.955,-4.27% (inactive),-0.412 (inactive),-6.5e-05 (inactive),0.00541 (inactive),inactive,12.4% (inactive)
COc1ccc(C(=O)c2sc(NC(C)C)nc2N)cc1OC,327,-12.2% (inactive),-16.7% (inactive),105,-0.265,0.429,-0.628,-11.9% (inactive),-0.458 (inactive),-6.7e-06 (inactive),0.0049 (inactive),inactive,-3.2% (inactive)
CCOc1cccc(-c2nnc3sc(-c4cccs4)nn23)c1,464,-0.1% (inactive),-85.6% (inactive),99.8,-0.8,1.1,0.15,-2.47% (inactive),-0.456 (inactive),-6.5e-05 (inactive),0.00982 (inactive),inactive,18.9% (inactive)
COc1cccc(OC)c1OCC(C)CNCC1CCCO1 (stereo unspecified),524,-5.6% (inactive),-156% (inactive),123,-1,1.14,1.28,9.39% (inactive),-0.524 (inactive),-5e-05 (inactive),0.00511 (inactive),inactive,11.3% (inactive)
COC(=O)CC1=C(C(=O)OC)C(c2ccncc2)C(C#N)=C(N)O1 (stereo unspecified),492,-3.8% (inactive),-58.7% (inactive),157,1.74,-0.108,-0.84,16.8% (inactive),-0.366 (inactive),1e-05 (inactive),0.00477 (inactive),inactive,24.5% (inactive)
CSc1nc(N)nc(SCC(=O)OC(C)C)c1C#N,394,-11.8% (inactive),-26.4% (inactive),76.9,-1.22,-0.698,-1.26,0.671% (inactive),-0.371 (inactive),5e-05 (inactive),0.00629 (inactive),inactive,72.2% (active)
CC(=O)Oc1ccccc1C1OCCN1C(C)=O (stereo unspecified),619,-6.5% (inactive),-38.8% (inactive),170,-0.208,-0.565,1.43,-2.69% (inactive),-0.375 (inactive),-2.3e-05 (inactive),0.00518 (inactive),inactive,-5.26% (inactive)
O=c1c(F)cn(C2CCCO2)c(=O)n1Cc1ccccc1Cl (stereo unspecified),614,1.6% (inactive),11.4% (inactive),203,0.269,0.415,0.187,0.671% (inactive),-0.534 (inactive),-7.3e-05 (inactive),0.00591 (inactive),inactive,4.11% (inactive)
CCOC(=O)C1=C(C)NC(SCC(=O)Nc2nc(C)cs2)=C(C#N)C1c1cccs1 (stereo unspecified),540,-13.4% (inactive),-57.8% (inactive),106,1.78,-0.812,-0.565,-7.28% (inactive),-0.472 (inactive),6.5e-06 (inactive),0.006 (inactive),inactive,2.72% (inactive)
COCc1[nH]nc2c1C(c1ccccc1OC)C(C#N)=C(N)O2 (stereo unspecified),633,-4.1% (inactive),27.6% (inactive),101,0.246,0.997,-0.624,-7.28% (inactive),-0.488 (inactive),-1.1e-05 (inactive),0.00544 (inactive),inactive,31.9% (inactive)
O=c1/c(=C\c2cccn2-c2ccccc2)sc2nc3ccccc3n12,640,-5.8% (inactive),-42.1% (inactive),99.1,-0.282,0.665,0.128,3.56% (inactive),-0.181 (inactive),8.6e-06 (inactive),0.00666 (inactive),inactive,9.26% (inactive)
CCOC(=O)CC(=O)CSc1nc(N)c(C#N)c(-c2ccc(F)cc2)c1C#N,650,-5.7% (inactive),44% (inactive),167,-1.03,0.96,2.1,-7.28% (inactive),-0.366 (inactive),-6.3e-05 (inactive),0.00627 (inactive),inactive,-14.2% (inactive)
COc1ccc(NC2CC(=O)N(C)C2=O)cc1 (stereo unspecified),334,-4.4% (inactive),15% (inactive),92.4,-0.811,0.0749,1.77,7.42% (inactive),-0.424 (inactive),1.4e-05 (inactive),0.00509 (inactive),inactive,30.2% (inactive)
Cc1nnc(C)n1/N=C/c1cccn1C,300,-9.7% (inactive),-14.9% (inactive),136,-0.977,2.09,-1.42,3.5% (inactive),-0.412 (inactive),-0.00014 (inactive),0.00647 (inactive),inactive,-5.16% (inactive)
CC1(C)Cc2c(oc3ncn4ncnc4c23)CO1,587,-8.9% (inactive),-143% (inactive),102,-0.312,-1.57,0.382,13.2% (inactive),-0.569 (inactive),-8.8e-05 (inactive),0.00443 (inactive),inactive,18.4% (inactive)
CCCc1cc(-c2nc(N)ncc2-c2ccc3c(c2)OCCCO3)c(O)cc1OC,570,-16.3% (inactive),-136% (inactive),122,0.844,-1.91,-0.934,11.9% (inactive),-0.519 (inactive),-5.4e-05 (inactive),0.00422 (inactive),inactive,91.5% (active)
CSC(=Nc1ccccc1)C1=C(O)COC1=O,315,-17.4% (inactive),-75.7% (inactive),139,1.64,-0.593,-1.01,5.26% (inactive),-0.419 (inactive),-8.2e-05 (inactive),0.00729 (inactive),inactive,-2.91% (inactive)
N/C(CCN1CCOCC1)=N/O,570,-20.6% (inactive),11.7% (inactive),147,0.759,-0.712,0.254,22.7% (inactive),-0.445 (inactive),-1.6e-05 (inactive),0.00517 (inactive),inactive,17.7% (inactive)
